The subject of test [1] is Candida albicans. The test can be described thus: Antifungal activity against Candida albicans MY1055 infected in DBA/2 mouse assessed as mouse mortality at 50 mg/kg, ip twice daily measured after 4 days postinfection. The format is functional. As to conditions: route intraperitoneal. In outline: (§1)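 Mice infected iv via lateral tail vein with C. albicans MY1055 at 2.51 × 10⁴ cfu/mouse. Five DBA/2 mice per group, dosed ip twice daily; compound formulated in 5% DMSO in sterile distilled water. Mortality and general health observed for 4 days after challenge.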

The subject of test [2] is Candida albicans. The test can be described thus: Antifungal activity against Candida albicans MY1055 infected in DBA/2 mouse assessed as reduction in fugal CFU treated mouse twice daily measured after 4 days postinfection. The format is functional, organism-based. The method in brief: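 DBA/2 mice (5 per group) were infected iv via lateral tail vein with 2.51 × 10⁴ cfu/mouse. They were dosed ip twice daily at 100 or 50 mg/kg in 5% DMSO/sterile water. On day 4, kidneys were homogenized in saline, diluted 10-fold serially, plated on SDA and incubated at 35 °C for 30–48 h. Cfu/g kidney were compared with sham-treated controls by paired two-tailed t-test.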

Test [3] has as its system Candida albicans. Nature of the test: Antifungal activity against Candida albicans MY1055 in presence of 50% mouse serum after 20 hrs. The format is functional. The note with it: MY1055, 20 h. In outline:
(§2)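 Broth MIC. Cells inoculated at 10⁵ cfu/mL in growth medium with 2-fold serial dilutions of compound. Incubated 20 h at 37 °C. MIC taken as minimum inhibitory concentration. For line 2 the medium held 50% mouse serum.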

Test [4] deals with Candida albicans. Nature of the test: Antifungal activity against Candida albicans MY1055 infected in DBA/2 mouse assessed as mouse mortality at 100 mg/kg, ip twice daily measured after 4 days postinfection. The format is functional. As to conditions: route intraperitoneal. The method in brief:
as §1

The next test has as its system Pichia kudriavzevii. Nature of the test: Antifungal activity against Candida krusei ATCC 6258 after 20 hrs. The format is functional. The note with it: ATCC 6258, 20 h. In outline: as §2
Test [5] concerns Aspergillus fumigatus. The test can be described thus: Antifungal activity against Aspergillus fumigatus MF5568 in presence of 50% human serum after 20 hrs. As to conditions: MF5568, 20 h. The format is functional. In outline:
(§3)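 Broth MIC with cells seeded at 10⁵ cfu/mL and exposed to 2-fold serial compound dilutions in growth medium, 37 °C for 20 h. MIC taken as the minimum inhibitory concentration.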

Another test has as its system Nakaseomyces glabratus. Nature of the test: Antifungal activity against Candida glabrata MY1381 after 20 hrs. The format is functional. As to conditions: MY1381, 20 h. The method in brief: as §2
Test [6] deals with Trichophyton mentagrophytes. The test can be described thus: Antifungal activity against Trichophyton mentagrophytes MF7004 after 20 hrs. The format is functional. As to conditions: MF7004, 20 h. In outline:
as §3

Test [7] concerns Aspergillus fumigatus. Nature of the test: Antifungal activity against Aspergillus fumigatus MF5568 after 20 hrs. The format is functional. The note with it: MF5568, 20 h. In outline: as §3
For another test, the system named is Candida parapsilosis. The test can be described thus: Antifungal activity against Candida parapsilosis ATCC 22019 after 20 hrs. As to conditions: Lodderomyces parapsilosis, ATCC 22019, 20 h. The format is functional. The method in brief:
as §2

Another test deals with Clavispora lusitaniae. Nature of the test: Antifungal activity against Candida lusitaniae MY1396 after 20 hrs. The format is functional. The note with it: MY1396, 20 h. The method in brief:
as §3

For test [8], the system named is Candida albicans. The test can be described thus: Antifungal activity against Candida albicans MY1055 after 20 hrs. The note with it: MY1055, 20 h. The format is functional. In outline: as §2
Another test concerns Staphylococcus aureus. Nature of the test: […] activity against Staphylococcus aureus MB2865. The format is functional.

The results in this text go back to ChEMBL document CHEMBL1151811, “Isolation, structure elucidation, and biological activity of virgineone from Lachnum Wirgineum using the genome-wide Candida albicans fitness test” (2009).

In brackets after ≈: the same amount, converted by molar mass. Activity calls are given as the source filed them. No cut-off for these calls is given here. Bounds are passed on as bounds.

On to `CC(CCCCCCCCC(=O)CCCCCCCCCC(O)CO[C@@H]1O[C@H](CO)[C@@H](O)[C@H](O)[C@@H]1O)C(=O)C1=C(O)C(Cc2ccc(O)cc2)NC1=O` (stereo partly drawn) [VIRGINEONE], for which the figures for the Activity in the test with Candida albicans [1] and with Candida albicans [4] were 40% and 100%, respectively. Also, in the test with Candida albicans [2], the result was inactive. Also, the MIC with Candida albicans [3] is above 32 µg/mL; with Pichia kudriavzevii, 16 µg/mL (≈ 21.3 µM); in the test on Aspergillus fumigatus [5] it was above 32 µg/mL; against Nakaseomyces glabratus it was 8 µg/mL (≈ 10.7 µM); in [6] it was 8 µg/mL (≈ 10.7 µM); in the test with Aspergillus fumigatus [7] it was 8 µg/mL (≈ 10.7 µM). Also, the MIC with Candida parapsilosis came to 8 µg/mL (≈ 10.7 µM); against Clavispora lusitaniae it was 4 µg/mL (≈ 5.33 µM); with Candida albicans [8] it was 8 µg/mL (≈ 10.7 µM); against Staphylococcus aureus, 16 µg/mL (≈ 21.3 µM).

As for `CC[C@H](C)C[C@H](C)CCCCCCCCC(=O)N[C@H]1C[C@@H](O)[C@@H](NCCN)NC(=O)[C@@H]2[C@@H](O)CCN2C(=O)[C@H]([C@H](O)CCN)NC(=O)[C@H]([C@H](O)[C@@H](O)c2ccc(O)cc2)NC(=O)[C@@H]2C[C@@H](O)CN2C(=O)[C@H]([C@@H](C)O)NC1=O` [CASPOFUNGIN], the MIC is 0.25 µg/mL with Candida albicans [3]; 1 µg/mL (≈ 0.915 µM) with Pichia kudriavzevii; 32 µg/mL in the test on Aspergillus fumigatus [5]; 0.25 µg/mL (≈ 0.229 µM) in the test on Nakaseomyces glabratus; 32 µg/mL (≈ 29.3 µM) in [6]; 32 µg/mL (≈ 29.3 µM) against Aspergillus fumigatus [7]. Further, the MIC against Candida parapsilosis is 0.5 µg/mL (≈ 0.457 µM); against Clavispora lusitaniae, below 0.03 µg/mL; against Candida albicans [8], 0.5 µg/mL (≈ 0.457 µM); in the test with Staphylococcus aureus, above 32 µg/mL.

In general, MIC refers to the lowest concentration that inhibits growth of the organism.
